# CHO parental Ca = counter-screen: ATP calcium response change in parental CHO cells | parental CHO-K1, ATP-induced calcium, Fluo-8 fluorescence | inhibition, % at 5.6 µM | 330,000 tested, 0.63% active | AID 463079;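 active = inhibition above that plate's mean sample inhibition plus 3 SD, cut at about 26% in these data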;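 also: 0% = ATP-challenged DMSO wells and 100% = DMSO wells without ATP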
#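 Assay system: untransfected parental CHO cell line. Also added: ATP agonist challenge. Dosing: one dose, 5.6 µM nominal. Measured by: Fluo-8 fluorescence. Read-out: % inhibition. Benchmarks: ATP wells versus no-ATP DMSO wells. Repeats: no replicates.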
# OX1R antag-1 = blocks the human orexin 1 receptor | OX1R-expressing cells, FRET antagonist read-out | O43613 | 330,000 tested, 1.8% active | inhibition, % at 6.6 µM; in the data active = inhibition mostly above about 38%, no sharp cut-off; inactive = mostly below about 40%;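 also: 0% = agonist challenge alone and 100% = reference antagonist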
# TAAR1 ag = agonists of human TAAR1; 360,000 tested, 0.99% active; Q96RJ0; CHO RD-HGA16 TAAR1, Fluo-8 calcium fluorescence; vehicle wells 0%, saturating PEA agonist 100%; AID 624467; activation, % at 3 µM;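 active = activation above the mean activation of all test compounds in the run plus 3 SD, cut at about 38% in these data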
# Target sequence (Q96RJ0 whole entry, looked up): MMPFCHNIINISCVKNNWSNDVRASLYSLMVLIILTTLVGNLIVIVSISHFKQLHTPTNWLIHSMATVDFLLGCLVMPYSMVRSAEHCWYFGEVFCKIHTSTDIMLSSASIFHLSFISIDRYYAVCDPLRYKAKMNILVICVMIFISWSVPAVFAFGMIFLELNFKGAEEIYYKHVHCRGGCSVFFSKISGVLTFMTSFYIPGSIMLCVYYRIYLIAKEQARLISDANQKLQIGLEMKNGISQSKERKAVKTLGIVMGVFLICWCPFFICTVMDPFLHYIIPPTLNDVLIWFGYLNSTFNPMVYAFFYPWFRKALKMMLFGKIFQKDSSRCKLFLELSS
#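 Assay system – CHO-derived RD-HGA16 cells with stable Gα16 and human TAAR1 · Compound dosing – one-point dosing at 3 µM (nominal) · Incubation – 17-24 h seeding, 75 min 37 °C dye, 30 min RT · Measured by – kinetic Fluo-8 calcium fluorescence · Control set – DMSO vehicle as 0%, PEA at EC100 as 100% · Repeats – single well for each compound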
# OX1R antag-2 = blocks the human orexin 1 receptor; CHO/OX1R cells, Fluo-8 calcium fluorescence, orexin A; O43613; AID 434989; inhibition, % at 5 µM; 330,000 tested, 0.43% active;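 active = inhibition above its plate's threshold, mean inhibition of all tested compounds on the plate plus 3 SD, cut at about 37% in these data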;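 also: 0% = orexin A challenge wells and 100% = SB-334867-A antagonist wells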
# TAAR1 antag = human TAAR1 antagonism; AID 624466; CHO RD-HGA16 TAAR1, Fluo-8 calcium fluorescence, antagonist; inhibition, % at 3 µM; 360,000 tested, 1.5% active; Q96RJ0;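 active = inhibition above a per-plate cutoff, the mean inhibition of test compounds on that plate plus 3 SD, cut at about 49% in these data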;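 also: 0% = DMSO plus EC80 beta-PEA response and 100% = DMSO alone without agonist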
#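 System: CHO RD-HGA16 cells bearing hTAAR1. Reagent: EC80 β-phenethylamine stimulus. Schedule: seeding 17-24 h prior, 75-min 37 °C, 30-min RT dye loading. Signal: Fluo-8 intracellular calcium dye fluorescence, real-time kinetic reads. Read-out: % inhibition from peak post-agonist over basal fluorescence ratio. Benchmarks: vehicle wells and EC80 agonist wells. Replicates: n of 1.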
# NTR1 ag = activates human neurotensin receptor 1. P30989. 330,000 tested, 0.17% active. activation, % at 20 µM. NTR1-U2OS beta-arrestin-GFP spot imaging, agonist mode;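 active = activation at or above 40% of the spot to cytoplasm intensity ratio, with at least 20 cells analyzed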;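 also: 0% = DMSO without peptide and 100% = 100 nM NTR1 peptide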
# TAAR1 nonsel count = nonselective antagonist in TAAR1 antagonist counter-screen | shares compounds with TAAR1 antag | counterscreen cell line, calcium fluorescence, antagonist mode | inhibition, % at 3 µM | 2,400 tested, 77% active; in the data active = inhibition above about 22%;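 also: CHO-Ga16 host cells stimulated with ATP at an EC80 level; 0% = agonist EC80 plus vehicle and 100% = vehicle without agonist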
# TAAR1 antag conf = human TAAR1 antagonism, confirmed | shares compounds with TAAR1 antag | TAAR1-expressing cells, fluorescence antagonist read-out | inhibition, % at 3 µM | 2,400 tested, 40% active; in the data active = inhibition above about 49%;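 also: CHO-Ga16 host cells challenged with agonist PEA near its EC80; 0% = agonist at EC80 plus vehicle and 100% = vehicle with no agonist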
# Ga16 ag counter = nonselective Ga16 agonist in TAAR1 antagonist counter-screen; shares compounds with TAAR1 antag; Ga16-expressing cells, calcium fluorescence, agonist counterscreen; activation, % at 3 µM; 2,400 tested, 18% active; AID 651953; in the data active = activation above about 12%;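 also: 0% = vehicle wells and 100% = saturating stimulus response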
# TAAR1 ag counter = activates human TAAR1 in antagonist counter-screen | shares compounds with TAAR1 antag | hTAAR1 cell line, fluorescence activation, agonist mode | activation, % at 3 µM | 2,400 tested, 2% active | AID 651955; in the data active = activation above about 37%;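 also: CHO cells stably expressing TAAR1 with calcium dye readout; 0% = DMSO vehicle and 100% = full agonist response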
# Active calls of the source: *; . = not tested or not shown. Sampled rows, rich in hits. Any-hit rate of the full collection: about 4%.
SMILES,CHO parental Ca,OX1R antag-1,TAAR1 ag,OX1R antag-2,TAAR1 antag,NTR1 ag,TAAR1 nonsel count,TAAR1 antag conf,Ga16 ag counter,TAAR1 ag counter
Cc1ccc(C(=O)Nc2ccc3cn[nH]c3c2)cc1S(=O)(=O)N1CCOCC1,-13,9,12,-5,62*,3,31*,46,7,6
CCCCNc1cccc2c1S(=O)(=O)N[C@H](Cc1ccccc1)CO2,.,.,-1,.,43,.,.,.,.,.
CCCCN(Cc1cc2ccccc2[nH]c1=O)S(=O)(=O)c1ccc(C)cc1,-15,4,0,-31,63*,8,14,38,6,12
O=C(N/N=C/c1cccc(Oc2ccc([N+](=O)[O-])cc2[N+](=O)[O-])c1)c1cncc(Br)c1,-15,23,21,-9,55*,8,51*,54*,16*,12
O=C(Nc1ccccc1F)C1CCN(S(=O)(=O)c2cccc3nonc23)CC1,-9,31,3,-13,0,0,.,.,.,.
COc1ccc(C2CC(=O)C(c3ccc(Cl)cc3)=CN2Cc2ccccc2)cc1 (stereo unspecified),.,.,3,.,-1,.,.,.,.,.
Cc1sc2ncnc(N3CCC(C(=O)N(C)CC(=O)Nc4ccccc4Cl)CC3)c2c1C,-17,14,11,-14,64*,4,25*,41,9,5
COc1ccc(CCN2CC3=C(C2=O)C(c2ccccc2)NC(=O)N3C)cc1OC (stereo unspecified),-13,11,8,-13,0,-1,.,.,.,.
C[C@H](O)[C@@H]1C(=O)N2CCc3c([nH]c4c(-c5ccccc5)cccc34)[C@@H]2C[C@@H]1N(C)C(=O)c1ccccc1F,.,.,10,.,18,.,.,.,.,.
Fc1ccc(-c2ccc3c(n2)CCCN3Cc2ccccc2C(F)(F)F)cc1,.,.,-1,.,-34,.,.,.,.,.
O=C1N/C(=C/c2ccc(Br)cc2)C(O)=C1C=NCc1ccccc1,-11,11,0,-11,105*,-1,2,1,0,3
CC(=O)Nc1ccc(C(=O)N/N=C/c2ccccc2OC(=O)c2ccc(Cl)cc2)cc1,-22,7,10,-34,52*,2,35*,42,8,10
CCOC(=O)c1cnc2oc3ccccc3n2c1=O,6,-6,-1,-24,-9,4,.,.,.,.
COc1cc(C=O)ccc1OCC(=O)Nc1cccc(S(=O)(=O)N(C)c2ccccc2)c1,12,27,13,-11,63*,4,35*,54*,9,8
O=C(c1cc(-c2ccccc2Cl)nc2ccc(Br)cc12)N1CCN(c2ccccn2)CC1,-21,11,5,-22,59*,17,30*,47,9,21
CC(C)CC(OC(=O)CC1Sc2ccccc2NC1=O)C(=O)NC1CCCC1 (stereo unspecified),-35,16,5,-43,9,0,.,.,.,.
O=C(COC(=O)CCc1nc2ccccc2s1)Nc1nc(-c2ccccc2)cs1,-11,7,4,-17,55*,3,33*,37,4,7
Cc1ccc(/C=N/NC(=O)CSc2nnc(-c3ccc(Cl)cc3)n2-c2ccc(Cl)cc2)o1,-23,7,14,-5,56*,17,22*,52*,7,10
